{"source": "paper PMC7851350", "about": "(Neoplasia (New York, N.Y.), 2021)", "key": {"B16F10-hPD-L1 tumor": {"tested_on": "B16F10-hPD-L1 tumor", "assay": "Antitumor efficacy in B16F10-hPD-L1 tumor-bearing C57BL/6 mice", "format": "in vivo"}, "Jurkat cells": {"tested_on": "Jurkat cells", "assay": "Cell toxicity on Jurkat cells during flow cytometric experiments", "format": "cell-based", "conditions": "concentration up to 50 μM"}, "murine PD-L1 protein": {"biological_target": "murine PD-L1 protein (Mus musculus, UniProt Q9EP73)", "sequence (Q9EP73 19-290)": "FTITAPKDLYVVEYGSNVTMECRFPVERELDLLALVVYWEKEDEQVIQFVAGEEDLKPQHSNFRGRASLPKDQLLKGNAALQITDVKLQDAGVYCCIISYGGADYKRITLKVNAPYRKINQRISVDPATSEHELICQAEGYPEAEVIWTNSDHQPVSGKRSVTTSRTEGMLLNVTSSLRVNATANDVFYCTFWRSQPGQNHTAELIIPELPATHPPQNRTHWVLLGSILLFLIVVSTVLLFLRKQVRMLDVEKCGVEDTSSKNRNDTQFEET", "assay": "SPR binding affinity to murine PD-L1", "outline": "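SPR running buffer was 1.05× PBS (pH 7.4) with 5% DMSO, at 25°C and 30 µL/min. DMSO solvent correction used 8 standards (4.5–5.8%). Test compound (10 mM DMSO stock) was diluted to 100–3.125 µM plus a 0 µM blank. Each cycle had 90 s injection, 120 s dissociation and 30 s buffer carryover check. Kd came from a global steady-state fit.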"}, "[1]": {"tested_on": "CD4+ T cells cocultured with NCI-H1975 cells", "assay": "T cell response assay, CD4+ T cells cocultured with NCI-H1975 cells", "format": "cell-based, human", "conditions": "48 h coculture, ELISA", "outline": "(§1)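 Human CD4⁺ T blasts were expanded ~7 d with IL-2 (100 IU/mL) and CD3/CD28 beads (1:1), then frozen. Target cells (NCI-H1975, HEK293T-hPD-L1 or PD-L1-negative HEK293T; 10,000/well) adhered for 24 h. T cells (2 × 10⁴; E:T 2:1) were added with or without test compound or atezolizumab in complete RPMI-1640 for 48 h at 37°C, 5% CO₂. Supernatant IFN-γ and TNF-α were measured by ELISA.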"}, "[2]": {"tested_on": "B16F10-hPD-L1 tumor tissue", "assay": "RNA-seq of B16F10-hPD-L1 tumor tissue", "format": "in vivo, mice", "conditions": "15 mg/kg vs vehicle"}, "[3]": {"assay": "Stability assay in human blood plasma", "format": "in vitro ADME", "outline": "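Test compound at 2 µM was incubated in human plasma at 37°C. Duplicate samples were taken at 0, 10, 30, 60 and 120 min. Reactions were stopped with 50% ACN/MeOH containing tolbutamide and labetalol (200 ng/mL each).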"}, "[4]": {"tested_on": "B16F10-hPD-L1 tumor tissue", "assay": "Immunohistochemistry of B16F10-hPD-L1 tumor tissue", "format": "in vivo, mice", "conditions": "IHC, 15 mg/kg, vs vehicle", "outline": "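Tumours came from B16F10-hPD-L1-bearing C57BL/6 mice given 15 mg/kg test compound or vehicle. Sections (4 µm) of 4% PFA-fixed, paraffin-embedded tissue were incubated with anti-FoxP3, anti-CD4 and anti-CD8 overnight at 4°C. HRP secondary was applied for 30 min, followed by DAB. Positive particles were counted per field.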"}, "[5]": {"tested_on": "CD4+ T cells cocultured with hPD-L1 overexpressed HEK293T cells", "assay": "T cell response assay, CD4+ T cells cocultured with HEK293T-hPD-L1 cells", "format": "cell-based, human", "conditions": "48 h coculture", "outline": "as §1"}, "[6]": {"tested_on": "spleen T lymphocyte markers", "assay": "Immunohistochemistry of spleen from treated tumor-bearing mice", "format": "in vivo", "conditions": "IHC, 15 mg/kg, vs vehicle", "outline": "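Spleens came from tumour-bearing mice treated with 15 mg/kg test compound or vehicle. Sections (4 µm) of 4% PFA-fixed, paraffin-embedded tissue were stained overnight at 4°C with anti-CD4, CD8 and FoxP3. HRP secondary was applied for 30 min, then DAB. Positive particles were counted per field (n = 5); mean ± SEM, unpaired t test.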"}, "splenic lymphocytes": {"tested_on": "splenic lymphocytes", "format": "in vivo, mice", "conditions": "15 mg/kg, vs vehicle", "outline": "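B16F10-hPD-L1 (5 × 10⁶ s.c.) mice received 15 mg/kg test compound i.p. every 2 d or vehicle. Spleens were taken at day 24, meshed through 70 µm, ACK-lysed, and 1 × 10⁶ cells were stained for CD3, CD4, CD8 and perforin. For intracellular cytokines, 2 × 10⁶ cells were stimulated with activation cocktail (1:500) plus brefeldin A (1:1000) for 3–4 h at 37°C, then stained for CD3, CD4, IFN-γ and TNF-α. Data are mean ± SEM; unpaired t test.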"}, "[7]": {"format": "in vivo, mice", "outline": "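Female C57BL/6 mice bearing subcutaneous B16F10-hPD-L1 tumours were randomised and dosed daily for 1 wk with vehicle, 15 mg/kg or 50 mg/kg test compound. On day 7 after the first dose, serum GOT, GPT, ALP and ALB were measured on an automatic dry-type biochemical analyser. Deaths and toxic effects were recorded during the study.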"}, "[8]": {"tested_on": "tumor-infiltrating lymphocytes (TILs)", "assay": "Flow cytometry of tumor-infiltrating lymphocytes from B16F10-hPD-L1 tumors", "format": "in vivo, mice", "conditions": "15 mg/kg", "outline": "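Tumours from B16F10-hPD-L1 mice treated with 15 mg/kg test compound or vehicle were minced and digested for 45 min at 37°C in collagenase IV (200 U/mL) plus DNase I (40 U/mL). They were then treated with EDTA for 5 min at 37°C and strained at 70 µm. Cells were stained for CD3, CD4, CD8, perforin and granzyme B and analysed by flow cytometry; mean ± SEM, unpaired t test.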"}, "MC38 tumor": {"tested_on": "MC38 tumor", "assay": "Antitumor efficacy in MC38 colon tumor-bearing mice", "format": "in vivo, C57BL/6 mice", "outline": "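Mice were female C57BL/6, 5–6 wk old. MC38 cells (3 × 10⁶) were injected s.c. into the right abdomen; mice were randomised at 50–70 mm³. Test compound (10 or 15 mg/kg) was given i.p. every 2 d in saline with 8% ethanol and 8% glycerin. Atezolizumab (10 mg/kg) was given i.v. every 3 d. Calipers were read every 2 d; volume = 1/2 × L × W². Mice were sacrificed after 7 doses. Body weight was followed; growth inhibition was computed against vehicle and predose volumes.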"}, "[9]": {"tested_on": "CD4+ T cells cocultured with PD-L1-negative HEK293T cells", "format": "cell-based, human", "conditions": "coculture with PD-L1-negative HEK293T cells, 48 h", "outline": "as §1"}, "[10]": {"tested_on": "CD4+ T cells cultured alone", "assay": "T cell response assay, prestimulated T cells cultured alone", "format": "cell-based, human", "conditions": "T-lymphocytes cultured alone, 48 h", "outline": "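Prestimulated human CD4⁺ T cells (IL-2 100 IU/mL, CD3/CD28 beads 1:1, ~7 d expansion) were cultured alone (2 × 10⁴) with or without test compound for 48 h at 37°C, 5% CO₂. Supernatant IFN-γ and TNF-α were measured by ELISA.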"}, "PD-L1": {"tested_on": "PD-L1", "conditions": "cited from earlier work"}, "post-treatment tumors": {"tested_on": "post-treatment tumors", "conditions": "responders; cited from earlier work"}, "[11]": {"conditions": "15 and 50 mg/kg daily, day 7, vs control"}, "[12]": {"conditions": "flow cytometry and IHC, vs vehicle"}}, "data": [{"compound": "NC(=O)c1ccccc1NC(=O)c1ccc(-c2ccccc2)cc1", "note": "[APBC, N-[2-(aminocarbonyl)phenyl][1,1′-biphenyl]-4-carboxamide]", "values": [{"measurement": "tumor growth inhibition", "setting": "B16F10-hPD-L1 tumor; 10 mg/kg intraperitoneal every 2 d, 8 treatments", "result": 62.1, "unit": "%"}, {"measurement": "treated animals almost tumor free", "setting": "B16F10-hPD-L1 tumor; 15 mg/kg intraperitoneal every 2 d", "result": "4 of 10"}, {"measurement": "tumor growth inhibition", "setting": "B16F10-hPD-L1 tumor; 15 mg/kg intraperitoneal every 2 d, 8 treatments", "result": 82.2, "unit": "%"}, {"measurement": "spleen (splenomegaly / spleen weight)", "setting": "B16F10-hPD-L1 tumor; day 24 after tumor inoculation, vs vehicle group with splenomegaly", "result": "normal spleens"}, {"measurement": "cell toxicity", "setting": "Jurkat cells", "result": "not observed"}, {"measurement": "Kd", "setting": "murine PD-L1 protein", "result": "> 100", "unit": "µM"}, {"measurement": "IFN-γ level", "setting": "[1]", "result": "dose dependent increase"}, {"measurement": "TNF-α level", "setting": "[1]", "result": "dose dependent increase"}, {"measurement": "infiltration of CD8+ T cells in the tumor", "setting": "[2]; CIBERSORTx, P< 0.05", "result": "significant higher infiltration"}, {"measurement": "immune pathways (antigen processing and presentation, T-cell receptor signaling, TNF signaling, Th1 and Th2 cell differentiation)", "setting": "[2]; GSEA", "result": "markedly upregulated"}, {"measurement": "pathways related to Glycolysis or MAPK signaling pathway", "setting": "[2]; GSEA", "result": "markedly downregulated"}, {"measurement": "blood plasma stability", "setting": "[3]", "result": "relatively good"}, {"measurement": "FoxP3 expression levels within tumors", "setting": "[4]", "result": "did not significantly change"}, {"measurement": "TNF-α level increase", "setting": "[5]; 10 µM", "result": 41.8, "unit": "%"}, {"measurement": "TNF-α production increase", "setting": "[5]; 50 μM", "result": 86.6, "unit": "%"}, {"measurement": "density of CD4+ T lymphocytes in the spleen", "setting": "[6]", "result": "considerably higher density"}, {"measurement": "density of CD8+ T lymphocytes in the spleen", "setting": "[6]", "result": "considerably higher density"}, {"measurement": "expression of FoxP3 in the spleen", "setting": "[6]", "result": "no significant changes"}, {"measurement": "percentage of CD3+ CD4+ T lymphocytes in the spleen", "setting": "splenic lymphocytes; P < 0.001", "result": "significantly increased"}, {"measurement": "percentage of CD3+ CD8+ T lymphocytes in the spleen", "setting": "splenic lymphocytes; P < 0.001", "result": "significantly increased"}, {"measurement": "percentage of CD3+ T lymphocytes in the spleen", "setting": "splenic lymphocytes; P < 0.001", "result": "significantly increased"}, {"measurement": "percentage of IFN-γ producing CD4+ T cells", "setting": "splenic lymphocytes; spleen", "result": "extremely significant increase"}, {"measurement": "percentage of TNF-α producing CD4+ T cells", "setting": "splenic lymphocytes; spleen", "result": "extremely significant increase"}, {"measurement": "perforin production from CD3+ cells", "setting": "splenic lymphocytes; spleen, P< 0.01", "result": "significantly increased"}, {"measurement": "drug-related deaths", "setting": "[7]; 1-wk, daily up to 50 mg/kg", "result": "no drug-related deaths"}, {"measurement": "drug-related toxic effects", "setting": "[7]; 1-wk, daily up to 50 mg/kg", "result": "no drug-related toxic effects observed"}, {"measurement": "tolerability", "setting": "[7]; 1-wk, daily up to 50 mg/kg", "result": "well tolerated"}, {"measurement": "serum level of ALB", "setting": "[7]; [11]", "result": "no significant changes"}, {"measurement": "serum level of ALP", "setting": "[7]; [11]", "result": "no significant changes"}, {"measurement": "serum level of GOT", "setting": "[7]; daily, up to 50 mg/kg, day 7", "result": "tendency to considerable decrease"}, {"measurement": "serum level of GPT", "setting": "[7]; daily, up to 50 mg/kg, day 7", "result": "tendency to considerable decrease"}, {"measurement": "toxicity in murine models", "setting": "[7]; up to 50 mg/kg", "result": "no observable toxicity"}, {"measurement": "GzmB expression in CD3+ T cells of tumors", "setting": "[8]; TILs, vs controls", "result": "markedly elevated"}, {"measurement": "perforin expression in CD3+ T cells of tumors", "setting": "[8]; TILs, vs controls", "result": "markedly elevated"}, {"measurement": "CD4+ T-cell population in tumors", "setting": "[8]; [12]", "result": "significantly increased"}, {"measurement": "CD8+ T-cell population in tumors", "setting": "[8]; [12]", "result": "significantly increased"}, {"measurement": "growth of colon tumors", "setting": "MC38 tumor; 10 mg/kg, after 7 times of treatment", "result": "inhibited significantly"}, {"measurement": "effect on body weight", "setting": "MC38 tumor; during the treatment period", "result": "no significant effect"}, {"measurement": "IFN-γ and TNF-α production", "setting": "[9]", "result": "did not significantly affect"}, {"measurement": "IFN-γ and TNF-α production", "setting": "[10]", "result": "did not significantly affect"}]}, {"compound": "C[C@@H](O)[C@H](NC(=O)N[C@@H](CC(N)=O)c1nc([C@@H](N)CO)no1)C(=O)O", "note": "[CA-170]", "values": [{"measurement": "direct binding to PD-L1", "setting": "PD-L1", "result": "no direct binding"}]}, {"compound": "Atezolizumab: anti-PD-L1 antibody, positive control [reference compound]", "values": [{"measurement": "tumor growth inhibition", "setting": "B16F10-hPD-L1 tumor; 10 mg/kg tail vein injection every 3 d", "result": 66.1, "unit": "%"}, {"measurement": "cytokines production such as IFN-γ and TNF-α", "setting": "post-treatment tumors", "result": "increased"}]}]}
